Measured values published in article PMC11718131 (Communications Biology, 2025).
Peptide text beside a SMILES is read from it. * marks the point of attachment. Cbz = O=C(OCc1ccccc1)*

Tests used:
[1] = Huntington's disease; cited from earlier work
[2] = test system: proteasome; GFP-CA2-DRD fusion in Jurkat cells; experiment: Proteasome inhibition assay; format: cell-based, human; conditions: 10 µM MG132, 4 h without ACZ after 24 h ACZ; versus vehicle
How it was run: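 Cells then washed with fresh media and split in two: one arm […] 10 µM MG132 for 4 h. GFP expression read by flow cytometry.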

[3] = test system: wildtype (WT) CA2; conditions: in words; cited from earlier work
[4] = cited from earlier work

**Q.** For `CC1(C)CC(Oc2ccc(-c3ccc(-c4cn[nH]c4)cc3O)nn2)CC(C)(C)N1` [branaplam], which “clinical trial outcome” value [1] is on record?
**A.** halted because of drug-related side effects

**Q.** For `CC(C)C[C@@H](C=O)NC(=O)[C@H](CC(C)C)NC(=O)[C@H](CC(C)C)NC(=O)OCc1ccccc1` [MG132] (Cbz-Leu-Leu-Leu-aldehyde), which “decrease in GFP levels after ACZ withdrawal” value [2] is on record?
**A.** smaller decrease in GFP levels

**Q.** Which results are given for `CC(=O)Nc1nnc(S(N)(=O)=O)s1` [ACZ, acetazolamide]?
**A.** affinity to CA2 [3]: low nanomolar affinity; total in vivo exposure levels ([4]; FDA-approved and clinically used doses): ~ 100 µM; total concentrations in plasma and other tissues ([4]; approved doses, in words): micromolar range
